Biological target: Muscarinic acetylcholine receptor M2 (Homo sapiens) (UniProt P08172)
Test: M2 receptor positive allosteric modulation off-target check, dose response, selectivity assay for M1 muscarinic PAM project, cell-based, CHO-K1 M2/Gqi5, Fluo-4 calcium, ACh EC20 (AID 2430)
Details: CHO-K1 M2/Gqi5 calcium Fluo-4, ACh EC20 PAM mode; series mostly up to 30 µM; percent of max ACh response: at the top concentration; call rule not given here
In short: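 Test system: CHO-K1 cells transfected with human M2 receptor and Gqi5; buffer or medium: HEPES- and probenecid-supplemented HBSS, pH 7.4; also added: acetylcholine at roughly EC20 (submaximal) concentration; doses: test compound with 0.3% DMSO final; times: 37 °C dye loading, 1.5 min compound, 50 s ACh, 25 °C; measured by: calcium flux measured with Fluo-4 fluorescent dye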

Sequence of Muscarinic acetylcholine receptor M2 (Homo sapiens) (P08172 whole entry, looked up): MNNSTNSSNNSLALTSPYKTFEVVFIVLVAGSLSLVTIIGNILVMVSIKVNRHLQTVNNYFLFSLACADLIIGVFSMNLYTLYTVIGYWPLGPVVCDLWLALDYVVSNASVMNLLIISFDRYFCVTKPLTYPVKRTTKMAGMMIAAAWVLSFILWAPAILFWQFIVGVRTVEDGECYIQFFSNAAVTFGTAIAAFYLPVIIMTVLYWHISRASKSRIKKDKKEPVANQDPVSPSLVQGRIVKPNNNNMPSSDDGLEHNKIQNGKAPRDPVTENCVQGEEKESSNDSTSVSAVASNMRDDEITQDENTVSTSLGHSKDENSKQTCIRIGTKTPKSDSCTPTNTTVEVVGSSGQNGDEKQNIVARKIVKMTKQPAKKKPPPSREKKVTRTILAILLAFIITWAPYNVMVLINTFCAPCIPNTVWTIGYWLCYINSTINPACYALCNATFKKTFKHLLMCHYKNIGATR

Percent of max ACh response, inactive:
Cn1cc(-c2ccc(CN3C(=O)C(=O)c4ccccc43)c(F)c2)cn1 26.4%
O=C1C(=O)N(Cc2ccc(Oc3ccccc3)cc2)c2ccc(OC(F)(F)F)cc21 10.6%
Cc1cc(NC(=O)CS(=O)(=O)c2cn(Cc3cc(Br)ccc3F)c3ccccc23)no1 13.4%
Cn1cc(-c2cc(F)c(CN3C(=O)C(=O)c4ccccc43)c(F)c2)cn1 23.3%
